Results taken from ChEMBL document CHEMBL4627351, “Synthesis, biological evaluation and structure-activity relationships of 5-arylidene tetramic acids with antibacterial activity against methicillin-resistant Staphylococcus aureus” (Bioorg Med Chem Lett, 2020).
Converted amounts (≈) assume the structure as drawn.

Experiments:
Erythrocyte = experiment: Hemolytic activity against human RBC; format: ADME, cell-based
Staphylococcus aureus [1] = experiment: Antibacterial activity against methicillin-resistant Staphylococcus aureus ATCC 43300 assessed as reduction in bacterial growth by CLSI protocol based broth microdilution method; format: functional
How it was run: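 Dose-response broth assay in duplicate, 8 points from 0.25 to 32 µg/mL, against MRSA ATCC 43300, with a positive antibiotic control. MIC is the lowest concentration giving full growth inhibition, per CLSI guidelines.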

[2] = Cytotoxicity against human HEK293 cells; format: cell-based
Staphylococcus aureus [3] = experiment: Antibacterial activity against methicillin-resistant Staphylococcus aureus ATCC 43300 assessed as reduction in bacterial growth at 32 ug/ml by CLSI protocol based broth microdilution method relative to control; format: functional
How it was run: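 Primary single-concentration broth screen at 32 µg/mL in duplicate (n = 2) against MRSA ATCC 43300. Mean % growth inhibition was calculated relative to growth and media controls.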

CCCCCCCCCC(=O)C1=C(O)/C(=C/c2ccccc2)N(C(C)=O)C1=O
HC10 (Erythrocyte): 20.4 µg/mL | MIC (Staphylococcus aureus [1]): 4 µg/mL (≈ 10.4 µM) | CC50 [2]: > 32 µg/mL

CCCCCCCC(=O)C1=C(O)/C(=C/c2ccccc2)N(C(C)=O)C1=O
HC10 (Erythrocyte): > 32 µg/mL | MIC (Staphylococcus aureus [1]): 4 µg/mL (≈ 11.3 µM) | CC50 [2]: > 32 µg/mL

CCCCCCCCCCCCCC(=O)C1=C(O)/C(=C/c2ccccc2)N(C(C)=O)C1=O
HC10 (Erythrocyte): > 32 µg/mL | MIC (Staphylococcus aureus [1]): 4 µg/mL (≈ 9.1 µM) | CC50 [2]: > 32 µg/mL

CCCCCCCCCCCCCCCC(=O)C1=C(O)/C(=C/c2ccccc2)N(C(C)=O)C1=O
HC10 (Erythrocyte): > 32 µg/mL | MIC (Staphylococcus aureus [1]): 4 µg/mL (≈ 8.55 µM) | CC50 [2]: > 32 µg/mL

CC(=O)C1=C(O)/C(=C/c2ccc(Cl)cc2)N(C(C)=O)C1=O
inhibition at 32 µg/mL (Staphylococcus aureus [3]): 45.1%

CCCC(=O)C1=C(O)/C(=C/c2ccc(OC)cc2)N(C(C)=O)C1=O
HC10 (Erythrocyte): > 32 µg/mL | MIC (Staphylococcus aureus [1]): 32 µg/mL (≈ 97.2 µM) | inhibition at 32 µg/mL (Staphylococcus aureus [3]): 73.1 to 99.2% | CC50 [2]: > 32 µg/mL

CC(=O)C1=C(O)/C(=C/c2ccc(C(F)(F)F)cc2)N(C(C)=O)C1=O
HC10 (Erythrocyte): > 32 µg/mL | MIC (Staphylococcus aureus [1]): > 32 µg/mL | inhibition at 32 µg/mL (Staphylococcus aureus [3]): 61.7% | CC50 [2]: > 32 µg/mL

CC(=O)N1C(=O)C(C(=O)c2ccccc2)=C(O)/C1=C/c1ccccc1
inhibition at 32 µg/mL (Staphylococcus aureus [3]): 73.1 to 99.2%

CC(=O)C1=C(O)/C(=C/c2ccc([N+](=O)[O-])cc2)N(C(C)=O)C1=O
inhibition at 32 µg/mL (Staphylococcus aureus [3]): 38.6%

CC(=O)C1=C(O)/C(=C/c2ccccc2)N(C(C)=O)C1=O
HC10 (Erythrocyte): > 32 µg/mL | MIC (Staphylococcus aureus [1]): > 32 µg/mL | inhibition at 32 µg/mL (Staphylococcus aureus [3]): 22.9 to 25.5% | CC50 [2]: > 32 µg/mL

CCCC(=O)C1=C(O)/C(=C/c2ccccc2)N(C(C)=O)C1=O
HC10 (Erythrocyte): > 32 µg/mL | MIC (Staphylococcus aureus [1]): 32 µg/mL (≈ 107 µM) | inhibition at 32 µg/mL (Staphylococcus aureus [3]): 73.1 to 99.2% | CC50 [2]: > 32 µg/mL
